From ChEMBL document CHEMBL3414468, “N-benzoyl-1,5-benzothiazepine and its S-oxide as vasopressin receptor ligands: insight into the active stereochemistry around the seven-membered ring” (J Med Chem, 2015) come the findings set out here.

Test [1] concerns the target T1, Vasopressin V2 receptor (Homo sapiens, UniProt P30518). The test is described as follows: Displacement of [3H]-(Arg8)-vasopressin from human vasopressin V2 receptor transfected in CHO cell membranes. The essentials: (§1)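 Competition binding of [3H](Arg8)-vasopressin to human V1a or V2 receptors. Ki is reported as the mean of duplicate measurements. Where no Ki was given, percent inhibition of radioligand binding was read at 10 μM test compound.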
A general note: Loss of bound radioactivity is the signal in a displacement assay; it reports binding, not function.

The target in test [2] is T2, Vasopressin V1a receptor (Homo sapiens, UniProt P37288). The test can be described thus: Displacement of [3H]-(Arg8)-vasopressin from human vasopressin V1a receptor transfected in CHO cell membranes. A digest of the protocol:
as §1
Target sequence in this assay (P37288 whole entry): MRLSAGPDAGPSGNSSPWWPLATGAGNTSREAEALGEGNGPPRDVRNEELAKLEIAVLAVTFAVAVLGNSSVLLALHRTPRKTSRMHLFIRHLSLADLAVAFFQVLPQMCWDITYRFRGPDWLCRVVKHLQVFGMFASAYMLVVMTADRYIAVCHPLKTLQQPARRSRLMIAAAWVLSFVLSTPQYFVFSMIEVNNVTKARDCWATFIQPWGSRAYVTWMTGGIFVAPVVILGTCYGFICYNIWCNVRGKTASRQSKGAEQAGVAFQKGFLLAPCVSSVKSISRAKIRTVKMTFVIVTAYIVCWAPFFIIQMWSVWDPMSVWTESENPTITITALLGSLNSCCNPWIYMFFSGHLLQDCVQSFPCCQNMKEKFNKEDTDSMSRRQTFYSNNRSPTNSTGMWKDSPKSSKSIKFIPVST

For test [3], the target named is T1, Vasopressin V2 receptor. The test is described as follows: Displacement of [3H]-(Arg8)-vasopressin from human vasopressin V2 receptor transfected in CHO cell membranes at 10 uM relative to control. A digest of the protocol: as §1
Test [4] has as its target T2, Vasopressin V1a receptor. The test can be described thus: Displacement of [3H]-(Arg8)-vasopressin from human vasopressin V1a receptor transfected in CHO cell membranes at 10 uM relative to control. The essentials:
as §1
Target sequence in this assay (P37288 whole entry, looked up): as the sequence (P37288 whole entry) above

Values joined by “and” are separate entries in the source; they are usually repeats but may differ in a detail not shown here. Identical values can stand only once.

T1 sequence (P30518 whole entry): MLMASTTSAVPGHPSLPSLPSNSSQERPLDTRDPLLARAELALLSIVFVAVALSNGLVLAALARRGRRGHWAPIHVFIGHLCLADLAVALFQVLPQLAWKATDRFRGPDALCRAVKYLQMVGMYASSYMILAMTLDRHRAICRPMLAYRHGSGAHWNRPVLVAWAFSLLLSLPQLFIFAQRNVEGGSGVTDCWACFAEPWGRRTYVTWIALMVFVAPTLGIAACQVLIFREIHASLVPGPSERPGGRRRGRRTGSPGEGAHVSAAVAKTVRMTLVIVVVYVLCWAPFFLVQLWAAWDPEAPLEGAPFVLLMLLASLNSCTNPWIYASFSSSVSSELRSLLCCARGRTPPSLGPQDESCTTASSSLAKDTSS

Turning to `Cc1ccccc1C(=O)Nc1ccc(C(=O)N2CCC[S@@+]([O-])c3ccccc32)cc1` (stereo in doubt; (+)) [listing 1 of 2 here], affinity at Vasopressin V2 receptor [1] was put at a Ki of 1240 nM.

For the molecule `Cc1ccccc1C(=O)Nc1ccc(C(=O)N2CCCSc3ccccc32)cc1`, the Ki (usually the equilibrium dissociation constant of an inhibitor or competing ligand from its target) stood at 68 nM on Vasopressin V1a receptor [2] and 21 nM on Vasopressin V2 receptor [1]. On Vasopressin V1a receptor [2], `Cc1ccccc1C(=O)Nc1ccc(C(=O)N2CCC[S+]([O-])c3c(C)cccc32)cc1` (racemic) yielded a Ki of 870 nM. For the same molecule, the inhibition (as a rule, how much of the control response was suppressed) on Vasopressin V2 receptor [3] was 34%. Take `Cc1ccccc1C(=O)Nc1ccc(C(=O)N2CCC[S@@+]([O-])c3cccc(C)c32)cc1` (racemic): the values for the inhibition on Vasopressin V1a receptor [4] and at Vasopressin V2 receptor [3] were 55% and 22%, respectively. Turning to `Cc1ccccc1C(=O)Nc1ccc(C(=O)N2CCC[S@@+]([O-])c3ccccc32)cc1` (stereo in doubt; (+)) [listing 2 of 2 here], the inhibition at Vasopressin V1a receptor [4] turned out to be 57%. For `Cc1ccccc1C(=O)Nc1ccc(C(=O)N2CCC[S@@+]([O-])c3c(C)cccc32)cc1` (stereo in doubt; (+)) [listing 1 of 2 here], the Ki at Vasopressin V1a receptor [2] turned out to be 660 nM. Regarding `Cc1ccccc1C(=O)Nc1ccc(C(=O)N2CCCSc3cccc(C)c32)cc1`, the Ki at Vasopressin V1a receptor [2] is 37 nM and 19 nM and 147 nM; at Vasopressin V2 receptor [1] it was 360 nM and 184 nM and 1800 nM.

`Cc1ccccc1C(=O)Nc1ccc(C(=O)N2CCC[S@@+]([O-])c3c(C)cccc32)cc1` (stereo in doubt; (-)): the inhibition is 53% at Vasopressin V1a receptor [4] and 0% on Vasopressin V2 receptor [3]. Turning to `Cc1ccccc1C(=O)Nc1ccc(C(=O)N2CCC[S@@+]([O-])c3ccccc32)cc1` (stereo in doubt; (-)), the Ki on Vasopressin V1a receptor [2] was determined as 550 nM; on Vasopressin V2 receptor [1], 820 nM. Molecule `Cc1ccccc1C(=O)Nc1ccc(C(=O)N2CCC[S@@+]([O-])c3c(C)cccc32)cc1` (stereo in doubt; (+)) [listing 2 of 2 here] gave an inhibition on Vasopressin V2 receptor [3] of 48%. Consider `Cc1ccccc1C(=O)Nc1ccc(C(=O)N2CCC[S+]([O-])c3ccccc32)cc1` (racemic), for which the Ki was found to be 910 nM on Vasopressin V1a receptor [2] and 870 nM on Vasopressin V2 receptor [1]. `Cc1ccccc1C(=O)Nc1ccc(C(=O)N2CCCSc3c(C)cccc32)cc1`: the Ki on Vasopressin V1a receptor [2] came out at 48 nM; at Vasopressin V2 receptor [1], 880 nM.

Regarding `Cc1ccccc1C(=O)Nc1ccc(C(=O)N2CCCN(C)c3cccc(C)c32)cc1`, the Ki is 5.9 nM and 4.4 nM and 13 nM at Vasopressin V1a receptor [2]; 130 nM and 98 nM and 310 nM on Vasopressin V2 receptor [1].
